Measured values taken from ChEMBL document CHEMBL1149693, “Selective reversible inhibition of human butyrylcholinesterase by aryl amide derivatives of phenothiazine” (Bioorg Med Chem, 2007).
Calls of active or inactive are those of the source. No cut-off for these calls is given here.

Legend:
Cholinesterase = Cholinesterase (Homo sapiens, UniProt P06276); test: Inhibition of human plasma BuChE activity; assay type: cell-free
Procedure, shortened: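 Modified Ellman assay with purified human serum BuChE (0.05 U) in 0.005% gelatin, buffered DTNB pH 8.0. Inhibitor in 50% aqueous acetonitrile (1.67% v/v final), 1:10 serial dilutions. Butyrylthiocholine 3 × 10^-5 to 1.6 × 10^-4 M. A412 read every 5 s for 1 min at 23 °C, at least triplicate. Ki from slope replot of Lineweaver–Burk lines (no inhibitor, two inhibitor levels).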

[1] = molecular target: Acetylcholinesterase (Homo sapiens) (UniProt P22303); test: Inhibition of recombinant human AChE activity
Procedure, shortened: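 Ellman-type assay with recombinant human AChE (0.03 U) in 0.005% gelatin and buffered DTNB pH 8.0. Inhibitor in 50% aqueous acetonitrile, tested as 1:10 serial dilutions. Acetylthiocholine 3 × 10^-5 to 1.6 × 10^-4 M. Absorbance at 412 nm every 5 s over 1 min, 23 °C, generally triplicate and averaged. Lineweaver–Burk plots with and without inhibitor.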

Acetylcholinesterase (Homo sapiens), sequence (P22303 whole entry): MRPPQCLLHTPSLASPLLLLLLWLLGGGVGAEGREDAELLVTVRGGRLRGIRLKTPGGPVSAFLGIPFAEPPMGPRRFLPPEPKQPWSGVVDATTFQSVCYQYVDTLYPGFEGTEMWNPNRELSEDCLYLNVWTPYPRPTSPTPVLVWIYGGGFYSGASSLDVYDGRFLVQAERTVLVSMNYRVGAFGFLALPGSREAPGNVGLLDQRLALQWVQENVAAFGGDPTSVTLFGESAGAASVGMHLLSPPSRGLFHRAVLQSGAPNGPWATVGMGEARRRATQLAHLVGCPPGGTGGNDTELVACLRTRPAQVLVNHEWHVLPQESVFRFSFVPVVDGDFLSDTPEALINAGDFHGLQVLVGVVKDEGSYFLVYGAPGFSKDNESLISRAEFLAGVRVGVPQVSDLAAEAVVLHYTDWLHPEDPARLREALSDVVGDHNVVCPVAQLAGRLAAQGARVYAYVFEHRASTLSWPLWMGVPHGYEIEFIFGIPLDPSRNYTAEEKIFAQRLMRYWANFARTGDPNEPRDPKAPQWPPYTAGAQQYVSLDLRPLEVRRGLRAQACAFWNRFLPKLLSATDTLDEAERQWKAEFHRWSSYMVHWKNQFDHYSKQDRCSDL
Cholinesterase, sequence (P06276 whole entry): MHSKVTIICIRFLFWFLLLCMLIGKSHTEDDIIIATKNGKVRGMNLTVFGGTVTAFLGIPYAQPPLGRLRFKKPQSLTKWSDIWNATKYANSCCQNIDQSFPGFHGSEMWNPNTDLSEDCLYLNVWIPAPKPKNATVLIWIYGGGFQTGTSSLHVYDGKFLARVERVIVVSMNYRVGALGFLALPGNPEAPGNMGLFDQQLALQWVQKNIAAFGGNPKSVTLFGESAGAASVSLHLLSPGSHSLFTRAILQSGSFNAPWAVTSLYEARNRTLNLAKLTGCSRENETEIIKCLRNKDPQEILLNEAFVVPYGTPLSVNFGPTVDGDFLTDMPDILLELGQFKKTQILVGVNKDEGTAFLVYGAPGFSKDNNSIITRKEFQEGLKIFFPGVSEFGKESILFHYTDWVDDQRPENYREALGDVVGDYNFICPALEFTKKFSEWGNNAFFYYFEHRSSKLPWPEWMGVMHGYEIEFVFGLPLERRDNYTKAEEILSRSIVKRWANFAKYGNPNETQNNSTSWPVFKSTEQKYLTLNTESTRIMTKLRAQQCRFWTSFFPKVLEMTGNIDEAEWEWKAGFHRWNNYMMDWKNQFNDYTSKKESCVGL

In the case of `O=C(c1cccc(Br)c1)N1c2ccccc2Sc2ccccc21`, the Ki (Cholinesterase) is reported as 600 nM and the Activity [1] is reported as “inactive”.
`O=C(c1ccc([N+](=O)[O-])cc1)N1c2ccccc2Sc2ccccc21` was tested, and the Ki (Cholinesterase) was 820 nM and the Activity [1] was “inactive”.
For `CCC(C(=O)N1c2ccccc2Sc2ccccc21)c1ccccc1` (stereo not drawn), the Ki (Cholinesterase) was 400 nM and the Activity [1] was “inactive”.
For `O=C(Cc1ccc(-c2ccccc2)cc1)N1c2ccccc2Sc2ccccc21`, the Ki (Cholinesterase) was 1700 nM and the Activity [1] was “inactive”.
`O=C(CCc1ccccc1)N1c2ccccc2Sc2ccccc21` was tested, and the Ki (Cholinesterase) was 6200 nM and the Activity [1] was “inactive”.
In the case of `Cc1ccccc1C(=O)N1c2ccccc2Sc2ccccc21`, the Ki (Cholinesterase) is reported as 3100 nM and the Activity [1] is reported as “inactive”.
`O=C(c1ccc2ccccc2c1)N1c2ccccc2Sc2ccccc21` was tested, and the Ki (Cholinesterase) was 470 nM and the Activity [1] was “inactive”.
For `Cc1ccc(C(=O)N2c3ccccc3Sc3ccccc32)cc1`, the Ki (Cholinesterase) was 2500 nM and the Activity [1] was “inactive”.
`O=C(c1ccccc1)N1c2ccccc2Sc2ccccc21` was tested, and the Ki (Cholinesterase) was 5800 nM and the Activity [1] was “inactive”.
In the case of `O=C(/C=C/c1ccccc1)N1c2ccccc2Sc2ccccc21`, the Ki (Cholinesterase) is reported as 2700 nM and the Activity [1] is reported as “inactive”.
`O=C(Cc1ccccc1)N1c2ccccc2Sc2ccccc21` was tested, and the Ki (Cholinesterase) was 610 nM and the Activity [1] was “inactive”.
In the case of `O=C(c1ccc(-c2ccccc2)cc1)N1c2ccccc2Sc2ccccc21`, the Activity [1] is reported as “inactive”.
For `CC(C(=O)N1c2ccccc2Sc2ccccc21)c1ccccc1` (stereo not drawn), the Ki (Cholinesterase) was 560 nM and the Activity [1] was “inactive”.
`CC(=O)Oc1ccc(C(=O)N2c3ccccc3Sc3ccccc32)cc1` was tested, and the Ki (Cholinesterase) was 23000 nM and the Activity [1] was “inactive”.
With `O=C(c1cccc2ccccc12)N1c2ccccc2Sc2ccccc21` the Ki (Cholinesterase) was 88 nM and the Activity [1] was “inactive”.
In the case of `O=C(Cc1cccc2ccccc12)N1c2ccccc2Sc2ccccc21`, the Ki (Cholinesterase) is reported as 90 nM and the Activity [1] is reported as “inactive”.
With `Cc1cccc(C(=O)N2c3ccccc3Sc3ccccc32)c1` the Ki (Cholinesterase) was 1900 nM and the Activity [1] was “inactive”.
`CC(CC(=O)N1c2ccccc2Sc2ccccc21)c1ccccc1` (stereo not drawn) was tested, and the Ki (Cholinesterase) was 1700 nM and the Activity [1] was “inactive”.
For `COc1ccc(C(=O)N2c3ccccc3Sc3ccccc32)cc1`, the Ki (Cholinesterase) was 1500 nM and the Activity [1] was “inactive”.
In the case of `O=C(CCCc1ccccc1)N1c2ccccc2Sc2ccccc21`, the Ki (Cholinesterase) is reported as 220 nM and the Activity [1] is reported as “inactive”.
With `O=C(C(=O)N1c2ccccc2Sc2ccccc21)N1c2ccccc2Sc2ccccc21` the Ki (Cholinesterase) was 220 nM and the Activity [1] was “inactive”.
For `O=C(c1c2ccccc2cc2ccccc12)N1c2ccccc2Sc2ccccc21`, the Ki (Cholinesterase) was 3.5 nM and the Activity [1] was “inactive”.
`CC(C)(C)c1ccc(C(=O)N2c3ccccc3Sc3ccccc32)cc1` was tested, and the Activity [1] was “inactive”.
For `O=C(c1ccc(Br)cc1)N1c2ccccc2Sc2ccccc21`, the Ki (Cholinesterase) was 1300 nM and the Activity [1] was “inactive”.
`O=C(Cc1ccc2ccccc2c1)N1c2ccccc2Sc2ccccc21` was tested, and the Ki (Cholinesterase) was 28 nM and the Activity [1] was “inactive”.
